Experiments:
[1] = molecular target: GABA-A receptor; anion channel; assay: Inhibition of [3H]-Ro- 15-1788 binding to GABA-A benzodiazepine receptor of rat cortical membranes; type: cell membranes, Membrane
Method in brief: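 Rat (Sprague–Dawley, 250-300 g) cortical membranes, water-washed and frozen at -20 °C ≥18 h, then washed repeatedly in Krebs/HEPES pH 7.4. Incubated with 0.2-0.5 mg protein, [3H]-Ro 15-1788 (5 nM stock added), 10^-4 M nipecotic acid, 30 °C for 60 min. Nonspecific binding with 3 μM clonazepam. Filtration, scintillation counting.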

[2] = molecular target: GABA-A receptor; anion channel (Rattus norvegicus) (UniProt O09028+P15431+P18506+P18508+P19969+P20236+P23574+P23576+P28471+P28473+P30191+P62813+P63079+P63138+Q91ZM7+Q9ES14); assay: Ratio of binding affinity to the GABA-A receptor in the presence and absence of GABA; type: protein-complex assay
Method in brief: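 [3H]-Ro 15-1788 displacement in washed rat cortical membranes (Krebs/HEPES pH 7.4, nipecotic acid 10^-4 M, 30 °C, 60 min) run with and without GABA at 0.3 mM. Nonspecific binding was defined by 3 μM clonazepam, and read-out was filtration with scintillation counting. The value is the ratio of the affinities obtained with GABA and without it.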

Cc1noc(-c2ncn3c2CN=C(c2ccccc2)c2ccccc2-3)n1
IC50 [1]: 24 nM
GABA shift [2]: 1.94

From ChEMBL document CHEMBL1124349, “Novel benzodiazepine receptor partial agonists: oxadiazolylimidazobenzodiazepines” (J Med Chem, 1989)
